The test system of series [1] is Staphylococcus aureus. In words: Antimicrobial activity against vancomycin-resistant Staphylococcus aureus isolate PA assessed as bacterial count at 16 times MIC after 24 hrs by colony counting method in presence of 50% human serum. It is filed as functional. In a few lines: (§1)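 Time-kill in triplicate, starting inoculum 5 × 10^6 CFU/ml from a mid-exponential culture. Medium was 50% heat-treated, filtered human serum plus 50% broth, final 25 SMHB for TD-1792 and 50 SMHB for daptomycin. Drug at multiples of MIC. Samples to 24 h were plated on BHI agar for 24 h at 35°C. Value is the log10 CFU/ml change from baseline at 24 h.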

Series [2] relates to Staphylococcus aureus. In words: Antimicrobial activity against vancomycin-resistant Staphylococcus aureus isolate MI assessed as bacterial count at 32 times MIC after 24 hrs by colony counting method. Format: functional. In a few lines:
(§2)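 Time-kill in triplicate. Mid-exponential culture (OD600 ~0.3) diluted in supplemented Mueller-Hinton broth to 5 × 10^6 CFU/ml. Daptomycin was run at physiologic calcium, 1.1 to 1.3 mM. […] Samples at 0, 1, 4, 8 and 24 h were diluted in cold saline or vacuum filtered, then spiral-plated on BHI agar for 24 h at 35°C. Value is the log10 CFU/ml change from baseline at 24 h.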

Series [3] relates to Staphylococcus haemolyticus. In words: Antimicrobial activity against vancomycin-intermediate Staphylococcus haemolyticus after 24 hrs by microdilution method in presence of 50% human serum. The note with it: for MBC / MIC50 / MIC90: Staphylococcus haemolyticus, 24 h. It is filed as functional. In a few lines:
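Broth microdilution MIC/MBC (5 × 10^5 CFU/ml, 24 h, 35°C, duplicate) in 50% heat-treated (56°C, 1 h), filtered human serum plus supplemented Mueller-Hinton broth, with final broth strength 25 for TD-1792 and 50 for daptomycin. MBC was taken by plating clear wells on BHI agar.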
Background: In broth dilution the organism is exposed to a series of concentrations in liquid medium.

Series [4] has as its system Staphylococcus aureus. As to the kind of experiment: Antimicrobial activity against methicillin-resistant Staphylococcus aureus infected in patient with complicated skin and skin structure infections assessed as cure rate. It is filed as functional.
In series [5] the test system is Staphylococcus aureus. In words: Antimicrobial activity against vancomycin-resistant Staphylococcus aureus isolate PA assessed as bacterial count at 4 times MIC after 24 hrs by colony counting method in presence of 50% human serum. Format: functional. An outline of the steps: as §1
A short description of series [6]: Plasma protein binding in human in presence of human serum. The note with it: read-out: PPB (converted). It is filed as ADME, cell-free.
Series [7] concerns Staphylococcus aureus. In words: Antimicrobial activity against vancomycin-resistant Staphylococcus aureus isolate PA assessed as bacterial count at 8 times MIC after 24 hrs by colony counting method. It is filed as functional. In a few lines:
as §2

SMILES strings stand for the structures.

Consider `CN[C@H](CC(C)C)C(=O)N[C@H]1C(=O)N[C@@H](CC(N)=O)C(=O)N[C@H]2C(=O)N[C@H]3C(=O)N[C@H](C(=O)N[C@H](C(=O)NCCCO/N=C(\C(=O)N[C@@H]4C(=O)N5C(C(=O)[O-])=C(C[n+]6ccccc6)CS[C@H]45)c4nc(N)sc4Cl)c4cc(O)cc(O)c4-c4cc3ccc4O)[C@H](O)c3ccc(c(Cl)c3)Oc3cc2cc(c3O[C@@H]2O[C@H](CO)[C@@H](O)[C@H](O)[C@H]2O[C@H]2C[C@](C)(N)[C@H](O)[C@H](C)O2)Oc2ccc(cc2Cl)[C@H]1O`, for which the log10CFU/ml in series [1] is listed as 5.15. Further, the log10CFU/ml in series [2] turned out to be 5.13. In series [3], the MBC50 is 0.25 µg/mL; the MBC90 was 0.5 µg/mL; the MBC (usually the lowest tested concentration that kills the bacteria rather than only halting them) stood at 0.03 µg/mL; the MIC50 (commonly an inhibitory concentration at the 50% level, which refers to growth in some studies and to a panel of isolates in others) was 0.25 µg/mL. The MIC90 – broadly, the lowest concentration that inhibits either 90% of growth or 90% of the strains tested, depending on the study – in series [3] was determined as 0.5 µg/mL. The Activity in series [4] worked out at 94.7%. Further, the log10CFU/ml in series [5] came out at 4.04.
On to `CCCCCCCCCC(=O)N[C@@H](Cc1c[nH]c2ccccc12)C(=O)N[C@H](CC(N)=O)C(=O)N[C@@H](CC(=O)O)C(=O)N[C@@H]1C(=O)NCC(=O)N[C@@H](CCCN)C(=O)N[C@@H](CC(=O)O)C(=O)N[C@H](C)C(=O)N[C@@H](CC(=O)O)C(=O)NCC(=O)N[C@H](CO)C(=O)N[C@@H]([C@H](C)CC(=O)O)C(=O)N[C@@H](CC(=O)c2ccccc2N)C(=O)O[C@@H]1C`, for which the fraction unbound in series [6] is 0.08. Also, in series [3], the MBC50 was 4 µg/mL, the MBC90 was 8 µg/mL, the MBC stood at 1 µg/mL and the MIC50 is 1 µg/mL. Also, the MIC90 in series [3] came to 4 µg/mL. Also, in series [7], the log10CFU/ml is listed as 4.95.

Values taken from ChEMBL document CHEMBL1687766, “In vitro activity of the new multivalent glycopeptide-cephalosporin antibiotic TD-1792 against vancomycin-nonsusceptible Staphylococcus isolates” (Antimicrob Agents Chemother, 2010).
